Test results: ChEMBL document CHEMBL1124987, “7-Deaza-2-phenyladenines: structure-activity relationships of potent A1 selective adenosine receptor antagonists” (J Med Chem, 1990)
The source made the active and inactive calls. No cut-off for these calls is given here.

Legend:
[1] = molecular target: T1, Adenosine receptor A1 (Rattus norvegicus, UniProt P25099); experiment: Binding affinity against Adenosine A1 receptor from rat brain membrane using [3H]R-PIA as radioligand
T1 sequence (P25099 whole entry): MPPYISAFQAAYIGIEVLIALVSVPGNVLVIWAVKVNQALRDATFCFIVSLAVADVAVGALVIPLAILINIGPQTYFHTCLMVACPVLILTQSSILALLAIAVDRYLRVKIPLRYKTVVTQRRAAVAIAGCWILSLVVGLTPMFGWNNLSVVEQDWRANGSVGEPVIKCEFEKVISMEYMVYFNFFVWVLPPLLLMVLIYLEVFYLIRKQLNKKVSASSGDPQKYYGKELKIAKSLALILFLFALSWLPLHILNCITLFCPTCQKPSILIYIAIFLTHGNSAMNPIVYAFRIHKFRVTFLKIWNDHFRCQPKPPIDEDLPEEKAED
Method in brief: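 Rat cerebral cortical membranes; displacement of [3H]-(R)-PIA (Kd 1 nM) by a range of test concentrations. Nonspecific binding defined with 5 mM theophylline. Triplicate determinations in three separate experiments. IC50 converted to Ki via Cheng-Prusoff.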

[2] = molecular target: Adenosine A2 receptor (Rattus norvegicus, UniProt P29276+P30543); experiment: Binding affinity against Adenosine A2 receptor from rat striatal membrane using [3H]NECA as radioligand
[3] = molecular target: T2, Adenosine receptor A1 (Rattus norvegicus) (UniProt P25099); experiment: Reversal of adenylate cyclase inhibition via Adenosine A1 receptor by R-PIA in rat fat cells; assay type: functional, cell-based
T2 sequence (whole entry): T1 sequence (P25099 whole entry)
Method in brief: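 Rat fat cell membranes; adenylate cyclase inhibited by R-PIA through A1 receptors, and antagonist reversal measured. K_B calculated with the Schild equation from the ratio of R-PIA IC50 values with and without antagonist.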

[4] = molecular target: T3, Adenosine A2 receptor (Rattus norvegicus) (UniProt P29276+P30543); experiment: Inhibition of adenylate cyclase stimulation via Adenosine A2 receptor by NECA in rat pheochromocytoma PC12 cells; assay type: functional, cell-based; conditions: PC-12
Method in brief: (§1)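 Membranes from rat pheochromocytoma PC12 cells; adenylate cyclase activated via A2 receptors by NECA, measured with a range of antagonist concentrations. K_B from the Schild equation using the ratio of NECA EC50 values with and without antagonist. Means ± SEM of three separate experiments in triplicate.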

[5] = molecular target: T3, Adenosine A2 receptor (Rattus norvegicus); experiment: Inhibition of adenylate cyclase stimulation via Adenosine A2 receptor by NECA in rat striatal membrane; assay type: functional, cell membranes; conditions: Striatum
Method in brief: (§2)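 Rat striatal membranes; adenylate cyclase stimulated by NECA through A2 receptors, with antagonist present or absent. K_B derived by Schild equation from the NECA EC50 ratio with versus without antagonist.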

[6] = molecular target: T3, Adenosine A2 receptor (Rattus norvegicus); experiment: Inhibition of adenylate cyclase activity via A2 receptors by NECA in rat PC12 cells; c = Noncompetitive inhibition; assay type: functional, cell-based; conditions: PC-12; method in brief: as §1
[7] = molecular target: T3, Adenosine A2 receptor (Rattus norvegicus); experiment: Inhibition of adenylate cyclase stimulation via Adenosine A2 receptor by NECA in rat striatal membrane; b= No effect; assay type: functional; method in brief: as §2

Row | SMILES | Ki [1] [µM] | Ki [2] [µM] | Kb [3] [nM] | Kb [4] [µM] | Kb [5] [µM] | Kb [6] | Kb [7]
1 | Clc1ncnc2c1c1ccccc1n2-c1ccccc1 | 2.42 | 4.06 |  |  |  |  | 
2 | Cc1[nH]c2nc(-c3cccc(Cl)c3)nc(N)c2c1C | 0.73 | 20.8 |  |  |  |  | 
3 | Oc1ncnc2c1c1ccccc1n2-c1ccccc1 |  | 1.44 | 1400 | 0.22 |  |  | 
4 | Nc1ncnc2c1c(C=O)c(C=O)n2-c1ccccc1 | 50.1 | 76.3 |  |  |  |  | 
5 | Cc1c(C)n(Cc2ccc(Br)cc2)c2ncnc(N)c12 | > 100 | 154.9 |  |  |  |  | 
6 | Cc1c(C)n(C(C)c2ccccc2)c2nc(-c3cccc(Cl)c3)nc(N)c12 (centres undefined) | 0.028 | 59.9 |  |  |  |  | 
7 | Cc1[nH]c2nc(-c3ccccc3Cl)nc(N)c2c1C | 5.17 | 85.6 |  |  |  |  | 
8 | Cc1[nH]c2nc(-c3ccccc3)nc(N)c2c1C | 1.49 | 21.3 | 800 | 5.5 |  |  | 
9 | Cc1c(C)n(-c2ccccc2)c2nc(-c3ccccc3)nc(N)c12 | 0.036 | 0.024 |  |  |  |  | 
10 | Cc1[nH]c2ncnc(N)c2c1C | 55 | 208 |  |  |  |  | 
11 | Cc1c(C)n(-c2ccccc2)c2nc(-c3ccccc3Cl)nc(N)c12 | 0.99 | 40.7 |  |  |  |  | 
12 | Sc1nc(S)c2c3c(n(-c4ccccc4)c2n1)CCCC3 | 84.8 | > 250 |  |  |  |  | 
13 | c1ccc(-n2c3ccccc3c3c(NC4CCCCC4)ncnc32)cc1 | 1.96 | 133 |  |  |  |  | 
14 | CS(=O)(=O)c1nc(S(C)(=O)=O)c2c3c(n(-c4ccccc4)c2n1)CCCC3 | 16.9 | 157 |  |  |  |  | 
15 | Cc1[nH]c2nc(-c3ccc(Cl)cc3)nc(N)c2c1C | 1.24 | 35.6 |  |  |  |  | 
16 | Cc1[nH]c2ncnc(O)c2c1C | 58 | 176 |  | 33 |  |  | 
17 | Cc1nc(N)c2c(C)c(C)[nH]c2n1 | 88 | > 250 |  |  |  |  | 
18 | CCCCCCn1c(C)c(C)c2c(N)ncnc21 | 60 | 263 |  | 42 |  |  | 

Row | SMILES | Ki [1] [µM] | Ki [2] [µM] | Kb [3] [nM] | Kb [4] [µM] | Kb [5] [µM] | Kb [6] | Kb [7]
19 | NNc1ncnc2c1c1ccccc1n2-c1ccccc1 | 8.42 | 7.71 |  |  |  |  | 
20 | Oc1ncnc2c1c1c(n2-c2ccccc2)CCCC1 |  | 1.35 |  | 0.87 | 1.76 |  | 
21 | Cc1c(C)n([C@H]2C[C@H](O)[C@@H](CO)O2)c2ncnc(N)c12 | > 250 | > 250 |  |  |  |  | 
22 | Nc1ncnc2c1ccn2-c1ccccc1 | 3.1 | 25 | 4600 | 17 |  |  | 
23 | Cc1c(C)n([C@H](C)c2ccccc2)c2nc(-c3ccccc3)nc(N)c12 | 0.0047 | 3.71 | 3.8 | 3.06 |  |  | 
24 | O=c1[nH]cnc2c1c1c(n2-c2ccccc2)CCCC1 | 2.07 |  |  |  |  |  | 
25 | Cc1c(C)n(-c2ccccc2)c2nc(-c3ccc(Cl)cc3)nc(N)c12 | 0.122 | > 250 | 57 |  |  | Non-competitive inhibition | inactive
26 | COc1cccc(-n2c(C)c(C)c3c(N)ncnc32)c1OC | 54.3 |  |  |  |  |  | 
27 | Cc1c(C)n(-c2ccccc2)c2ncnc(N)c12 | 18 | 123 | 22000 | 62 |  |  | 
28 | O=c1[nH]cnc2c1c1ccccc1n2-c1ccccc1 | 0.88 |  |  |  |  |  | 
29 | Nc1ncnc2c1c1c(n2-c2ccccc2)CCCC1 | 3.24 | 10.9 |  | 7.5 | 31.6 |  | 
30 | Nc1ncnc2c1c1ccccc1n2-c1ccccc1 | 1.95 | 5.98 | 3300 | 1.73 | 14 |  | 
31 | Cc1nc(N)c2c(C)c(C)n(-c3ccccc3)c2n1 | 30.4 | 203 |  |  |  |  | 
32 | C=CCn1c(C)c(C)c2c(N)ncnc21 | 49 | 83 |  | 40 |  |  | 
33 | Nc1ncnc2c1c(C(=O)O)c(C(=O)O)n2-c1ccccc1 | 67 |  |  |  |  |  | 
34 | Cc1c(C)n(C(C)c2ccccc2)c2nc(-c3ccccc3Cl)nc(N)c12 (centres undefined) | 0.052 | 28.1 |  |  |  |  | 
35 | CSc1nc(SC)c2c3c(n(-c4ccccc4)c2n1)CCCC3 | 97.8 | > 250 |  |  |  |  | 
36 | Cc1c(C)n([C@@H](C)c2ccccc2)c2nc(-c3ccccc3)nc(N)c12 | 0.165 | 80.8 |  |  |  |  | 
